ChEMBL document CHEMBL1154428, “Cloning, nucleotide sequencing, and analysis of the AcrAB-TolC efflux pump of Enterobacter cloacae and determination of its involvement in antibiotic resistance in a clinical isolate” (2007)
Values after ≈ are worked out from the molar mass of the structure shown.

Key:
Enterobacter cloacae [1] = assay: Antibacterial activity against drug-resistant AcrAB-TolC efflux pump deficient Enterobacter cloacae EcdeltaacrA isolate expressing pACYC184 plasmid by Etest; type: functional
Enterobacter cloacae [2] = assay: Antibacterial activity against drug-resistant Enterobacter cloacae EcDC64 isolate expressing AcrAB-TolC efflux pump by Etest; type: functional
Enterobacter cloacae [3] = assay: Antibacterial activity against drug-resistant AcrAB-TolC efflux pump deficient Enterobacter cloacae EcdeltaacrA isolate expressing pAP3 plasmid containing Enterobacter aerogenes acrR gene by Etest; type: functional
Enterobacter cloacae [4] = assay: Antibacterial activity against drug-resistant AcrAB-TolC efflux pump deficient Enterobacter cloacae EcdeltaacrA isolate expressing pAP2 plasmid containing Enterobacter cloacae acrA gene by Etest; type: functional
Enterobacter cloacae [5] = assay: Antibacterial activity against drug-resistant Enterobacter cloacae EcDC64 isolate expressing AcrAB-TolC efflux pump in presence of 20 ug/ml efflux pump inhibitor Phe-Arg-beta-naphthylamide by Etest
Enterobacter cloacae [6] = assay: Antibacterial activity against drug-resistant AcrAB-TolC efflux pump deficient Enterobacter cloacae EcdeltaacrA isolate expressing pBGS18 plasmid by Etest; type: functional
Enterobacter cloacae [7] = assay: Antibacterial activity against drug-resistant AcrAB-TolC efflux pump deficient Enterobacter cloacae EcdeltaacrA isolate by Etest; type: functional
Enterobacter cloacae [8] = assay: Antibacterial activity against drug-resistant AcrAB-TolC efflux pump deficient Enterobacter cloacae EcdeltaacrA isolate in presence of 20 ug/ml efflux pump inhibitor Phe-Arg-beta-naphthylamide by Etest; type: functional
Enterobacter cloacae [9] = assay: Antibacterial activity against drug-resistant AcrAB-TolC efflux pump deficient Enterobacter cloacae EcdeltaacrA isolate by standard disk diffusion method; type: functional
Procedure, shortened: (§1)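 Standard disk diffusion on Mueller-Hinton agar with telithromycin, fusidic acid, novobiocin, nalidixic acid, rifampin and norfloxacin disks. The read-out is the inhibition zone diameter in mm. The acrA-deleted strain was complemented with acrA on pAP-2, and pACYC184 served as the empty vector.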

Enterobacter cloacae [10] = assay: Antibacterial activity against drug-resistant Enterobacter cloacae EcDC64 isolate expressing pBGS18 plasmid by standard disk diffusion method
Enterobacter cloacae [11] = assay: Antibacterial activity against drug-resistant Enterobacter cloacae EcDC64 isolate expressing AcrAB-TolC efflux pump in presence of 20 ug/ml efflux pump inhibitor Phe-Arg-beta-naphthylamide by standard disk diffusion method; type: functional; procedure, shortened: as §1
Enterobacter cloacae [12] = assay: Antibacterial activity against drug-resistant AcrAB-TolC efflux pump deficient Enterobacter cloacae EcdeltaacrA isolate expressing pACYC184 plasmid by standard disk diffusion method; type: functional; procedure, shortened: as §1
Enterobacter cloacae [13] = assay: Antibacterial activity against drug-resistant Enterobacter cloacae EcDC64 isolate expressing pAP3 plasmid containing Enterobacter aerogenes acrR gene by standard disk diffusion method
Enterobacter cloacae [14] = assay: Antibacterial activity against drug-resistant Enterobacter cloacae EcDC64 isolate expressing AcrAB-TolC efflux pump by standard disk diffusion method; type: functional; procedure, shortened: as §1
Enterobacter cloacae [15] = assay: Antibacterial activity against drug-resistant AcrAB-TolC efflux pump deficient Enterobacter cloacae EcdeltaacrA isolate expressing pAP2 plasmid containing Enterobacter cloacae acrA gene by standard disk diffusion method; type: functional; procedure, shortened: as §1
Enterobacter cloacae [16] = assay: Antibacterial activity against drug-resistant AcrAB-TolC efflux pump deficient Enterobacter cloacae EcdeltaacrA isolate in presence of 20 ug/ml efflux pump inhibitor Phe-Arg-beta-naphthylamide by standard disk diffusion method; type: functional; procedure, shortened: as §1

Compound | MIC (Enterobacter cloacae [1]) | MIC (Enterobacter cloacae [2]) | MIC (Enterobacter cloacae [3]) | MIC (Enterobacter cloacae [4]) | MIC (Enterobacter cloacae [5]) | MIC (Enterobacter cloacae [6]) | MIC (Enterobacter cloacae [7]) | MIC (Enterobacter cloacae [8]) | inhibition zone (IZ) (Enterobacter cloacae [9]) | inhibition zone (IZ) (Enterobacter cloacae [10]) | inhibition zone (IZ) (Enterobacter cloacae [11]) | inhibition zone (IZ) (Enterobacter cloacae [12]) | inhibition zone (IZ) (Enterobacter cloacae [13]) | inhibition zone (IZ) (Enterobacter cloacae [14]) | inhibition zone (IZ) (Enterobacter cloacae [15]) | inhibition zone (IZ) (Enterobacter cloacae [16])
CO/N=C(\C(=O)N[C@@H]1C(=O)N2C(C(=O)O)=C(COC(C)=O)CS[C@H]12)c1csc(N)n1 [CEFOTAXIME] | > 256 µg/mL | > 256 µg/mL | > 256 µg/mL | > 256 µg/mL | > 256 µg/mL | > 256 µg/mL | > 256 µg/mL | 8 µg/mL | – | – | – | – | – | – | – | –
CCn1cc(C(=O)O)c(=O)c2cc(F)c(N3CCNCC3)cc21 [NORFLOXACIN] | – | – | – | – | – | – | – | – | 40 mm | 27 mm | 40 mm | 38 mm | 35 mm | 26 mm | 24 mm | 42 mm
CO/N=C(\C(=O)N[C@@H]1C(=O)N2C(C(=O)O)=C(COC(N)=O)CS[C@H]12)c1ccco1 [CEFUROXIME] | > 256 µg/mL | > 256 µg/mL | > 256 µg/mL | > 256 µg/mL | > 256 µg/mL | > 256 µg/mL | > 256 µg/mL | 48 µg/mL | – | – | – | – | – | – | – | –
CC(=O)OCC1=C(C(=O)O)N2C(=O)[C@@H](NC(=O)Cc3cccs3)[C@H]2SC1 [CEPHALOTHIN] | > 256 µg/mL | > 256 µg/mL | > 256 µg/mL | > 256 µg/mL | > 256 µg/mL | > 256 µg/mL | > 256 µg/mL | > 256 µg/mL | – | – | – | – | – | – | – | –
CO[C@H]1/C=C/O[C@@]2(C)Oc3c(C)c(O)c4c(O)c(c(/C=N/N5CCN(C)CC5)c(O)c4c3C2=O)NC(=O)/C(C)=C\C=C\[C@H](C)[C@H](O)[C@@H](C)[C@@H](O)[C@@H](C)[C@H](OC(C)=O)[C@@H]1C [RIFAMPIN] | – | – | – | – | – | – | – | – | 13 mm | 10 mm | 26 mm | 8 mm | 10 mm | 0 mm | 0 mm | 28 mm
CN(C)c1cc(NC(=O)CNC(C)(C)C)c(O)c2c1C[C@H]1C[C@H]3[C@H](N(C)C)C(O)=C(C(N)=O)C(=O)[C@@]3(O)C(O)=C1C2=O [TIGECYCLINE] | 0.5 µg/mL (≈ 0.854 µM) | 0.75 µg/mL (≈ 1.28 µM) | 0.19 µg/mL (≈ 0.324 µM) | 0.75 µg/mL (≈ 1.28 µM) | 0.125 µg/mL | 0.38 µg/mL (≈ 0.649 µM) | 0.125 µg/mL (≈ 0.213 µM) | 0.064 µg/mL | – | – | – | – | – | – | – | –
CO[C@@H]1[C@@H](OC(N)=O)[C@@H](O)[C@H](Oc2ccc3c(O)c(NC(=O)c4ccc(O)c(CC=C(C)C)c4)c(=O)oc3c2C)OC1(C)C [NOVOBIOCIN] | – | – | – | – | – | – | – | – | 16 mm | 0 mm | 20 mm | 14 mm | 0 mm | 0 mm | 0 mm | 22 mm
CC(C)(O/N=C(\C(=O)N[C@@H]1C(=O)N2C(C(=O)[O-])=C(C[n+]3ccccc3)CS[C@H]12)c1csc(N)n1)C(=O)O [CEFTAZIDIME] | > 256 µg/mL | > 256 µg/mL | > 256 µg/mL | > 256 µg/mL | > 256 µg/mL | > 256 µg/mL | > 256 µg/mL | 16 µg/mL | – | – | – | – | – | – | – | –
NCC[C@H](O)C(=O)N[C@@H]1C[C@H](N)[C@@H](O[C@H]2O[C@H](CN)[C@@H](O)[C@H](O)[C@H]2O)[C@H](O)[C@H]1O[C@H]1O[C@H](CO)[C@@H](O)[C@H](N)[C@H]1O [AMIKACIN] | 0.5 µg/mL (≈ 0.854 µM) | 2 µg/mL (≈ 3.42 µM) | 1 µg/mL (≈ 1.71 µM) | 2 µg/mL (≈ 3.42 µM) | 1.5 µg/mL | 2 µg/mL (≈ 3.42 µM) | 0.5 µg/mL (≈ 0.854 µM) | 0.125 µg/mL | – | – | – | – | – | – | – | –
CC(=O)NC[C@H]1CN(c2ccc(N3CCOCC3)c(F)c2)C(=O)O1 [LINEZOLID] | 4 µg/mL (≈ 11.9 µM) | > 256 µg/mL | > 256 µg/mL | > 256 µg/mL | 4 µg/mL | > 256 µg/mL | 8 µg/mL (≈ 23.7 µM) | 0.5 µg/mL | – | – | – | – | – | – | – | –
CCC[C@@H]1C[C@@H](C(=O)N[C@@H]([C@H]2O[C@H](SC)[C@H](O)[C@@H](O)[C@H]2O)[C@H](C)Cl)N(C)C1 [CLINDAMYCIN] | 4 µg/mL (≈ 9.41 µM) | > 256 µg/mL | 32 µg/mL (≈ 75.3 µM) | > 256 µg/mL | 6 µg/mL | > 256 µg/mL | 2 µg/mL (≈ 4.71 µM) | 1 µg/mL | – | – | – | – | – | – | – | –
CCN1CCN(C(=O)N[C@@H](C(=O)N[C@@H]2C(=O)N3[C@@H]2SC(C)(C)[C@@H]3C(=O)O)c2ccccc2)C(=O)C1=O [PIPERACILLIN] | > 256 µg/mL | > 256 µg/mL | 96 µg/mL (≈ 185 µM) | > 256 µg/mL | 192 µg/mL | > 256 µg/mL | 192 µg/mL (≈ 371 µM) | 6 µg/mL | – | – | – | – | – | – | – | –
CCn1cc(C(=O)O)c(=O)c2ccc(C)nc21 [NALIDIXIC ACID] | – | – | – | – | – | – | – | – | 33 mm | 21 mm | 27 mm | 30 mm | 29 mm | 24 mm | 12 mm | 40 mm
CC[C@H]1OC(=O)[C@H](C)C(=O)[C@H](C)[C@@H](O[C@@H]2O[C@H](C)C[C@H](N(C)C)[C@H]2O)[C@](C)(OC)C[C@@H](C)C(=O)[C@H](C)[C@H]2N(CCCCn3cnc(-c4cccnc4)c3)C(=O)O[C@]12C [TELITHROMYCIN] | – | – | – | – | – | – | – | – | 19 mm | 10 mm | 32 mm | 18 mm | 12 mm | 9 mm | 13 mm | 34 mm
CC(=O)O[C@H]1C[C@@]2(C)[C@@H](C[C@@H](O)[C@H]3[C@@]4(C)CC[C@@H](O)[C@@H](C)[C@@H]4CC[C@@]32C)/C1=C(\CCC=C(C)C)C(=O)O [FUSIDIC ACID] | – | – | – | – | – | – | – | – | 0 mm | 0 mm | >40 mm | 0 mm | 0 mm | 0 mm | 0 mm | 26 mm
CO[C@@]1(NC(=O)Cc2cccs2)C(=O)N2C(C(=O)O)=C(COC(N)=O)CS[C@@H]21 [CEFOXITIN] | > 256 µg/mL | > 256 µg/mL | > 256 µg/mL | > 256 µg/mL | > 256 µg/mL | > 256 µg/mL | > 256 µg/mL | > 256 µg/mL | – | – | – | – | – | – | – | –
O=C(N[C@H](CO)[C@H](O)c1ccc([N+](=O)[O-])cc1)C(Cl)Cl [CHLORAMPHENICOL] | > 256 µg/mL | 8 µg/mL (≈ 24.8 µM) | 1 µg/mL (≈ 3.09 µM) | > 256 µg/mL | 0.25 µg/mL | 8 µg/mL (≈ 24.8 µM) | 0.5 µg/mL (≈ 1.55 µM) | 0.047 µg/mL | – | – | – | – | – | – | – | –
NC[C@H]1O[C@H](O[C@H]2[C@H](O)[C@@H](O[C@H]3O[C@H](CO)[C@@H](O)[C@H](N)[C@H]3O)[C@H](N)C[C@@H]2N)[C@H](N)C[C@@H]1O [TOBRAMYCIN] | 0.25 µg/mL (≈ 0.535 µM) | 1.5 µg/mL (≈ 3.21 µM) | 0.38 µg/mL (≈ 0.813 µM) | 1.5 µg/mL (≈ 3.21 µM) | 0.5 µg/mL | 1 µg/mL (≈ 2.14 µM) | 0.125 µg/mL (≈ 0.267 µM) | 0.047 µg/mL | – | – | – | – | – | – | – | –
Cc1onc(-c2ccccc2)c1C(=O)N[C@@H]1C(=O)N2[C@@H]1SC(C)(C)[C@@H]2C(=O)O [OXACILLIN] | > 256 µg/mL | > 256 µg/mL | > 256 µg/mL | > 256 µg/mL | 48 µg/mL | > 256 µg/mL | 96 µg/mL (≈ 239 µM) | 4 µg/mL | – | – | – | – | – | – | – | –
CC[C@H]1OC(=O)[C@H](C)[C@@H](O[C@H]2C[C@@](C)(OC)[C@@H](O)[C@H](C)O2)[C@H](C)[C@@H](O[C@@H]2O[C@H](C)C[C@H](N(C)C)[C@H]2O)[C@](C)(O)C[C@@H](C)C(=O)[C@H](C)[C@@H](O)[C@]1(C)O [ERYTHROMYCIN] | 16 µg/mL (≈ 21.8 µM) | > 256 µg/mL | 48 µg/mL (≈ 65.4 µM) | 128 µg/mL (≈ 174 µM) | 1 µg/mL | > 256 µg/mL | 12 µg/mL (≈ 16.4 µM) | 0.094 µg/mL | – | – | – | – | – | – | – | –
CN(C)[C@@H]1C(O)=C(C(N)=O)C(=O)[C@@]2(O)C(O)=C3C(=O)c4c(O)cccc4[C@@](C)(O)[C@H]3C[C@@H]12 [TETRACYCLINE] | 64 µg/mL (≈ 144 µM) | > 256 µg/mL | 192 µg/mL (≈ 432 µM) | > 256 µg/mL | 64 µg/mL | > 256 µg/mL | 64 µg/mL (≈ 144 µM) | 1.5 µg/mL | – | – | – | – | – | – | – | –
